# Shown are actives, neighbours in structure and some others; about 3.8% of the full set was active somewhere.
# KCNK3 block – human KCNK3 channel inhibitors, primary screen, CHO cells, FluxOR thallium flux, B-score; Potassium channel subfamily K member 3 (Homo sapiens), O14649; FluxOR fluorescence; active compounds read low; B-score at 10 µM; 0.84% of 340,000 active;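 active means B-score under library mean minus 4 SD, starting fluorescence ratio at most library mean plus 5 SD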;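 further: more negative B-score means stronger inhibition of thallium flux through KCNK3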
# Target sequence (O14649 whole entry, looked up): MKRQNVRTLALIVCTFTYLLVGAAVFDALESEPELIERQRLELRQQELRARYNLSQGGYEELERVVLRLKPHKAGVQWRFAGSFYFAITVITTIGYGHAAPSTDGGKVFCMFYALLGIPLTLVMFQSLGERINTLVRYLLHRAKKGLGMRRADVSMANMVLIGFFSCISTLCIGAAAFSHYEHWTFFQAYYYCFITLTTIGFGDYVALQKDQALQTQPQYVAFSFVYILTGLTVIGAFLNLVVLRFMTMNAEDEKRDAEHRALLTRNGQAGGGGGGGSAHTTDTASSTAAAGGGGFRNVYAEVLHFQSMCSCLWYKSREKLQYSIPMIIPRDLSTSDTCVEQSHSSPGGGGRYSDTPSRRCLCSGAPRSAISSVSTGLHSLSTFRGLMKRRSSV
# Kir21 inh – inhibitors of mouse Kir2.1 inward-rectifier potassium channel. 0.85% of 310,000 active. HEK293-Kir2.1, FluxOR thallium flux fluorescence; active compounds read low. B-score at 10 µM. AID 1672, 2009;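 active means fluorescence ratio B-score at or below minus 3 SD of library scores, with starting-brightness B-score within 2 SD, cut at about -4.2 in these data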;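 further: channel flux triggered by added potassium and thallium sulfate stimulus; B-score of peak minus minimum fluorescence over baseline after thallium stimulus; more negative B-score means stronger Kir2.1 block with less thallium influx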
# hERG protect – hERG rescue from dofetilide block, primary screen, cell-based, CHO-hERG, FluxOR thallium flux, dofetilide IC70. Voltage-gated inwardly rectifying potassium channel KCNH2 (Homo sapiens), Q12809. AID 1511, 2009. activation (rescue from dofetilide block), less the hit threshold, % at 10 µM. 0.51% of 310,000 active. dofetilide IC70 present;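 active means activation above the mean of controls blocked by dofetilide plus 5 SD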;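 further: thallium influx through hERG after potassium depolarization seen as dye fluorescence rise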
# KCNQ1 inh – inhibitors of human KCNQ1 channel, primary screen, cell-based, thallium flux, high-throughput. Potassium voltage-gated channel subfamily KQT member 1 (Homo sapiens), P51787. B-score at 10 µM. CHO-K1 KCNQ1, FluxOR thallium flux fluorescence; active compounds read high. 1.3% of 310,000 active;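 active means compounds whose thallium flux B-score, printed positive for inhibition, exceeds three library SD while starting fluorescence stays within three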;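 further: channel opened by potassium depolarization with thallium stimulus after 20 min compound exposure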
# KCNQ1 pot – potentiators or activators of KCNQ1 channel, primary screen, cell-based, thallium flux, high-throughput. CHO-K1 KCNQ1, thallium flux FluxOR fluorescence; active compounds read high. B-score at 10 µM. Potassium voltage-gated channel subfamily KQT member 1 (Homo sapiens), P51787. 0.35% of 310,000 active;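 active means fluorescence ratio B-score, a plate-corrected score, at least three library SD, with initial intensity B-score within 5 SD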
#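 assay system = CHO-K1 cells stably expressing KCNQ1 | medium = assay buffer, equal DMSO in all wells | timing = 37 °C overnight plating, 90-min dark dye load, 20-min compound pretreatment | measured by = kinetic FluxOR thallium fluorescence, 10-s 1-Hz baseline, 110-s post-stimulus read | measure = fluorescence change relative to baseline, converted to B score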
# KCNK9 inh – KCNK9 potassium channel inhibitors, primary screen, HEK293 cells, thallium flux | Potassium channel subfamily K member 9 (Homo sapiens), Q9NPC2 | FluxOR thallium flux fluorescence; active compounds read low | B-score at 10 µM | 1.2% of 310,000 active;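 active means ratio B-score over 3 SD below the library mean, with starting fluorescence within 5 SD of its mean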;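 further: negative B-score means less thallium flux so channel inhibition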
# KCNQ1 block val – KCNQ1 potassium channel inhibitors, confirmation, cell-based, Tl flux, duplicate; shares compounds with KCNQ1 inh; KCNQ1 cell line, FluxOR thallium flux fluorescence; inhibition, % at 10 µM; 93% of 1,600 active;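 active means primary screen active, with duplicate mean exceeding buffer control mean plus 3 SD of buffer wells, cut at about 28% in these data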
# CHO Tl flux – thallium flux effects in parental CHO cells, counter-screen for KCNQ1 inhibitor project, cell-based, Tl flux; AID 588366, 2011; shares compounds with KCNQ1 inh; parental CHO-K1, FluxOR thallium flux fluorescence ratio; active compounds read low; zero means no signal rise above baseline; fluorescence ratio (Tl flux) at 10 µM; 21% of 1,600 active;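 active means mean of duplicate thallium-flux fluorescence ratios in parental host cells more than 5 SD below the buffer control mean, cut at about 0.38 in these data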;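 further: ratio is peak minus minimum fluorescence divided by baseline fluorescence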
# KCNQ1 APC inh – KCNQ1 channel inhibitors, confirmation, orthogonal assay, cell-based, automated electrophysiology | 20% of 490 active | KCNQ1-CHO cells, automated patch clamp current | shares compounds with KCNQ1 inh | calls only at 10 µM;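 active means KCNQ1 current drop exceeding 3 SD of negative control wells, seen in both duplicate runs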;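 further: steady state current during a 2 s step from -80 to +40 mV; negative values mean current inhibition and positive values mean potentiation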
# KCNQ2 spec – KCNQ2 channel inhibition, selectivity assay for KCNQ1 inhibitor project, cell-based | shares compounds with KCNQ1 inh | KCNQ2 cells, FluxOR thallium flux fluorescence | inhibition, % at 10 µM | 71% of 1,600 active | AID 651746, 2012;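 active means mean percent inhibition of the KCNQ2 thallium signal more than 5 SD above the buffer-only control wells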;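 further: KCNQ2 expressed in CHO cells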
# KCNQ1-KCNE1 inh – KCNQ1/KCNE1 channel inhibition, selectivity assay for KCNQ1 inhibitor project, CHO-K1 cells, thallium flux, FluxOR; 77% of 1,600 active; inhibition, % at 10 µM; FluxOR thallium flux fluorescence; AID 652147, 2013; shares compounds with KCNQ1 inh;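 active means mean percent inhibition of duplicate wells above the buffer-only control mean plus 3 SD of those controls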
# Numbers stand for hits; – = inactive; · = no result given; + = active, no number.
SMILES,KCNK3 block,Kir21 inh,hERG protect,KCNQ1 inh,KCNQ1 pot,KCNK9 inh,KCNQ1 block val,CHO Tl flux,KCNQ2 spec,KCNQ1-KCNE1 inh,others
COc1ccc2c(c1)C(c1ccc(Cl)cc1)NC(=O)C2 (centres undefined),–,–,–,–,–,–,·,·,·,·,
OCc1cccc[n+]1CCc1ccccc1,–,–,–,–,–,–,·,·,·,·,
COc1ccc(C)cc1S(=O)(=O)n1c([N+](=O)[O-])cnc1C,–,–,–,–,–,–,·,·,·,·,
CC1(C)CC(NC(=O)c2cc(S(=O)(=O)N3CCOCC3)ccc2Cl)CC(C)(C)N1,–,·,·,·,·,·,·,·,·,·,
Cc1ccccc1C(=O)Nc1ccc2c(C#N)c3nc4ccccc4nc3n2c1,–,–,–,8,–,–,32,–,64%,–,
O=C(Nc1cccc(F)c1)N(Cc1ccc(Cl)cc1)CC(O)C(F)(F)F (centres undefined),–,–,–,8,–,–,72,–,–,56%,
CCC(=O)Nc1cccc(-c2nnc(-c3ccccc3)o2)c1,–,–,–,–,–,–,·,·,·,·,
O=C(NCC1(c2ccccc2)CCCC1)C1(c2ccccc2)CCCC1,–,–,–,6,–,–,112.5,–,107.7%,151.5%,KCNQ1 APC inh=–
c1ccc(OCCn2c(-c3ccco3)nc3ccccc32)cc1,–,–,–,–,–,–,·,·,·,·,
Cc1ccc(OCc2cc(C(=O)N3CCC(Oc4cccnc4)CC3)no2)cc1C,–,–,–,7,–,–,114,–,83%,52%,KCNQ1 APC inh=–
Cn1cc(CNCc2ccc(OC(F)(F)F)cc2)c(-c2ccc3c(c2)OCCO3)n1,–,–,–,10,–,–,124,–,112%,60%,KCNQ1 APC inh=–
O=S(=O)(c1ccccc1)c1nc(Nc2cccc(O)c2)sc1Cl,–,-5.47,–,7,–,–,94.5,–,78.3%,44.0%,KCNQ1 APC inh=–
O=C(COC(=O)c1c[nH]c(=O)[nH]c1=O)Nc1cccc([N+](=O)[O-])c1,–,·,·,·,·,·,·,·,·,·,
Cc1nn(-c2ccccc2)c2c1C(c1ccc(F)cc1F)C(C#N)=C(N)O2 (centres undefined),–,–,–,7,–,–,45.0,–,–,52.5%,
CCCCCNC(=O)c1cccc(S(=O)(=O)N2CC3(C)CC2CC(C)(C)C3)c1 (centres undefined),–,–,–,7,–,–,86,–,–,88%,
C=C1N(c2ccccc2)C(=O)OC1(C)C,–,–,–,–,–,–,·,·,·,·,
O=C(Nc1ccccc1C(=O)Nc1nnc(C(F)(F)F)s1)c1ccccc1Cl,–,–,–,6,–,–,66.5,–,65.3%,–,
CN1CCc2c(sc(NC(=O)C3CCCN3S(=O)(=O)c3ccc(Cl)s3)c2C(N)=O)C1 (centres undefined),–,–,–,–,–,–,·,·,·,·,
O=C(Nc1ccc(Cl)cc1)NC1CCCCC1Cc1ccco1 (centres undefined),–,–,–,8,–,–,126,–,77%,102%,KCNQ1 APC inh=+
CC1CC(C)CN(C(=O)c2ccc(NS(=O)(=O)c3ccc4[nH]c(=O)[nH]c4c3)cc2)C1 (centres undefined),–,–,–,–,–,–,·,·,·,·,
O=C1CN(C(=O)COC(=O)c2ccc(Br)o2)c2ccccc2N1,–,·,·,·,·,·,·,·,·,·,
Cc1oc(-c2ccccc2)nc1C(=O)Nc1nccs1,–,–,–,–,–,–,·,·,·,·,
CC(C)CC(NS(=O)(=O)OCC(Cl)(Cl)Cl)c1ccccc1 (centres undefined),–,–,–,12,–,–,55.5,–,65.3%,–,
CCc1oc2ccccc2c1C(=O)c1cc(Br)c(O)c(Br)c1,–,–,–,9,–,–,77,–,–,43%,
COc1ccc(/C=N/NC(=O)c2cc3c(ccc4ccccc43)o2)c(OC)c1,–,–,–,18,–,–,82,–,64%,170%,
SMILES,KCNK3 block,Kir21 inh,hERG protect,KCNQ1 inh,KCNQ1 pot,KCNK9 inh,KCNQ1 block val,CHO Tl flux,KCNQ2 spec,KCNQ1-KCNE1 inh,others
Cc1cc(C)cc(NC(=O)C2CCN(S(=O)(=O)c3ccc4c(c3)NC(=O)C(C)S4)CC2)c1 (centres undefined),–,–,–,7,–,–,116,–,98%,131%,KCNQ1 APC inh=–
CCCCOc1cccc(C2C(C(=O)c3ccc(C)o3)=C(O)C(=O)N2c2nnc(C)s2)c1 (centres undefined),–,–,–,9,–,–,146.5,0.345,104.7%,–,
Oc1ccc2nnc3c(Br)cnn3c2c1,–,–,–,24,–,–,+,0.042,–,–,
CCN(C(=O)COC(=O)c1cccc(NS(=O)(=O)c2ccc(F)c(F)c2)c1)C1CCS(=O)(=O)C1 (centres undefined),·,–,–,–,–,–,·,·,·,·,
S=C(NCCc1cccc(Cl)c1)NC1CCCCC1,–,–,–,8,–,–,64,–,74%,56%,
CC(C)(C)c1nc(N2CCN(C(=O)c3ccco3)CC2)c2nnn(Cc3ccccc3)c2n1,–,–,–,7,–,–,118,–,105%,132%,KCNQ1 APC inh=–
O=C(c1ccc(O)cc1)c1ccc(O)cc1O,–,–,–,–,–,–,·,·,·,·,
c1ccc(Sc2ncnc3ccccc23)cc1,–,–,–,–,–,–,·,·,·,·,
CS(=O)(=O)c1ccc(Cl)c(NC(=O)CSc2nnc(C3CC3)n2C2CC2)c1,–,·,·,·,·,·,·,·,·,·,
